Measured values published in PubChem BioAssay.
Active and inactive are the calls of the source.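 Rule for the calls, unless noted: active = a full or partial loss of lipid-probe fluorescence in the fish gall bladder, intestine or both, judged by eye; inactive = no fluorescence loss, or compound toxic to the fish.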

Key:
[1] = inhibitors of TNFa-induced NFkB p65 translocation, primary screen, imaging, HUVEC, MLSMR starter and 10KST1 sets (AID 438;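 active = inhibition above 20% together with a positive visual image hit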;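 note: compound added about 3h40 before a 20 min TNFalpha stimulation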;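 for inhibition: signal is the nuclear over cytoplasmic p65 intensity ratio per well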); conditions: HUVEC TNFa-induced p65 nuclear translocation; cell count: measured here: nuclei count (cytotoxicity indicator), at 2.08 µM; inhibition: at 2 µM, stronger effect = higher value, 0% TNFa-plus-vehicle, 100% no-TNFa wells
[2] = endothelial E-selectin expression blockers – imaging, HUVEC, immunofluorescence, MLSMR starter and 10KST1 sets, primary screen (AID 487;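 active = visually confirmed hit in the image check and inhibition above 20%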;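 for inhibition: signal is fraction of cell area covered by stained E-selectin grains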;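 for nuclei count: 100% = median nuclei count of all wells on the same plate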); conditions: HUVEC TNFalpha-induced E-selectin immunofluorescence imaging, at 2 µM; inhibition: stronger effect = higher value; nuclei count: measured here: cell number, toxicity
[3] = Primary imaging screen for DUSP6 inhibitors that restore phospho-Erk in transfected HeLa cells, chemical complementation (AID 609;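 active = compounds giving at least 50% inhibition in the cell-based MKP-3 phosphatase rescue imaging test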;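 for inhibition: phospho-Erk level distribution per well compared with pooled transfected vehicle control wells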); conditions: HeLa MKP-3 transfected, phospho-Erk imaging KS statistic, at 10 µM, cells stimulated with TPA for 15 min
[4] = molecular target: Dual specificity protein phosphatase 6 (Homo sapiens) (UniProt Q16828); assay: as above; conditions: HeLa MKP-3 transfected, phospho-Erk imaging KS statistic; at 10 µM; stronger effect = higher value; cells stimulated with TPA for 15 min
[5] = molecular target: Voltage-gated potassium channel subunit beta-2 (Rattus norvegicus) (UniProt P62483); assay: inhibitors of rat Kvbeta2 reductase activity – biochemical, NADPH fluorescence, primary screen (AID 622;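 active = fluorescence slope higher than the sample average by over 3 SD, cut at about -0.22 in these data, passing the limit was not always enough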;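 note: slope of raw intensity against log time taken from 70 to 1610 s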); conditions: recombinant KvBeta, 4-cyanobenzaldehyde reduction, at 10 µM, stronger effect = higher value
[6] = molecular target: Voltage-gated potassium channel subunit beta-2 (Rattus norvegicus) (UniProt P62483); assay: enhancers of rat Kvbeta2 NADPH turnover – biochemical, NADPH fluorescence, primary screen (AID 623;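 active = NADPH fluorescence slope more negative than the mean of all samples by about 3 SD, 99.7% confidence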;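 note: fluorescence intensity change per second fitted from 20 to 320 s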); conditions: Recombinant KvBeta, NADPH fluorescence decrease slope, 10 min; at 10 µM; stronger effect = lower value
[7] = molecular target: Muscarinic acetylcholine receptor M4 (Homo sapiens) (UniProt P08173); assay: M4-linked GIRK flux change, two-sided – cell-based, HEK293 M4/GIRK, thallium flux, BTC-AM, M4 allosteric agonist project, primary screen (AID 625;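 active = fluorescence slope after compound addition differing from the mean of all tested samples at 99.7% confidence, mostly higher but some lower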;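 note: thallium influx through GIRK channels coupled to M4 in HEK293 cells with BTC-AM dye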); conditions: at 10 µM, actives lie on both sides
Procedure, shortened: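 Material – HEK293 cells with M4 receptor and GIRK channels · Buffer or medium – pH 7.3 thallium assay buffer · Doses – one dose, 10 µM final · Timing – cells overnight at 37 °C, BTC-AM loading 1 h, reads 2 min total · Measured by – kinetic fluorescence with BTC-AM dye · Controls – carbachol and DMSO controls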

[8] = inhibitors of larval lipid processing in zebrafish, primary screen, whole organism, PED6 fluorescence, gall bladder and intestine (AID 686); conditions: Zebrafish larvae PED6 lipid processing, fluorescence scoring; screened at 20 µM (by protocol);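 note: larvae 5 to 7 days old with five fish per well; signal comes from phospholipase A2 cleavage of quenched PED6 carried via bile; overnight exposure to compound and PED6 before scoring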
Procedure, shortened: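 system = live zebrafish larvae aged 5-7 days, whole organism | probe or stimulus = ingested quenched lipid PED6 at 100 nM | doses = 20 µM single dose | timing = overnight exposure | detection = fluorescence microscopy with visual scoring of gall bladder and intestine | read-out = visual per-well fluorescence inhibition score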

[9] = loss of swimming-algae plug formation – whole organism, Chlamydomonas reinhardtii, WT vs cilia-less mutant, absorbance, 96-well, primary screen (AID 463189;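 active = inhibition at or above 50% relative to wild type and mutant plate controls; inactive = inhibition below 50%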;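 note: 0% = wild type cc124 cells in DMSO and 100% = ciliumless bld1 mutant cells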); conditions: Chlamydomonas reinhardtii gravitaxis, OD600 absorbance, 2 days; at 10 µM; stronger effect = higher value
[10] = measured here: cell density z-score
[11] = measured here: nuclear c-Myc green intensity z-score
[12] = measured here: nuclear pErk red intensity z-score, stronger effect = higher value

Dual specificity protein phosphatase 6 (Homo sapiens), sequence (Q16828 whole entry, looked up): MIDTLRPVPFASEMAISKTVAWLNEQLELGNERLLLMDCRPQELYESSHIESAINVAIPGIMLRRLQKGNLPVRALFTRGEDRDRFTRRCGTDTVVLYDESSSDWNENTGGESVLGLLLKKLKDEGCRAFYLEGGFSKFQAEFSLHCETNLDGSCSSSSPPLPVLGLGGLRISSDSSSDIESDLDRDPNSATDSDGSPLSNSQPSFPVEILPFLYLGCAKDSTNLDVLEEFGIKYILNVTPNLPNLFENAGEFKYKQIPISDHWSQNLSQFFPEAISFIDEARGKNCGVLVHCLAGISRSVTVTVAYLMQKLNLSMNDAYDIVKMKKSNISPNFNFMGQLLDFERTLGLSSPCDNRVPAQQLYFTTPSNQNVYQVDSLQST
Muscarinic acetylcholine receptor M4 (Homo sapiens), sequence (P08173 whole entry, looked up): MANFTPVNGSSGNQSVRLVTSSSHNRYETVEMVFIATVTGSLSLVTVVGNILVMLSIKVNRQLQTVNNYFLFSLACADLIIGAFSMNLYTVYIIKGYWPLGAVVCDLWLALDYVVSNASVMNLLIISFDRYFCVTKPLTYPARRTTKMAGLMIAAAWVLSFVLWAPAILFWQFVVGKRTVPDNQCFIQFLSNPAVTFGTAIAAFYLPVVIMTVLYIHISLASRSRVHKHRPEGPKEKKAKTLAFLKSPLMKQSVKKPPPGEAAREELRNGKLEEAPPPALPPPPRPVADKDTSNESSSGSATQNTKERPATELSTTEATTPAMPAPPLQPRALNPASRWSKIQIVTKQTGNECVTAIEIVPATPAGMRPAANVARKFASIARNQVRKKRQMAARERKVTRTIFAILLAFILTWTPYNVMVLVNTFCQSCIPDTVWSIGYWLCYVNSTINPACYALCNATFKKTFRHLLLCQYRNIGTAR
Voltage-gated potassium channel subunit beta-2 (Rattus norvegicus), sequence (P62483 whole entry, looked up): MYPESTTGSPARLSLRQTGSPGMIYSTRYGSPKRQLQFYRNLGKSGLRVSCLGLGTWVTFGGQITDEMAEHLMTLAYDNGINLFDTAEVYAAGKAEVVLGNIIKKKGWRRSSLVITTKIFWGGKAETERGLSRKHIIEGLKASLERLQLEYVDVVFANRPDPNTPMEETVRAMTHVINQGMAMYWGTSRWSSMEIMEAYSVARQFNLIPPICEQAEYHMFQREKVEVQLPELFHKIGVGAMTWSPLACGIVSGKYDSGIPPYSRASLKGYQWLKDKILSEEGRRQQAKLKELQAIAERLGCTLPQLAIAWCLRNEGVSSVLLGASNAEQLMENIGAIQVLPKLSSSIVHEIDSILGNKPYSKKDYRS

Compound	cell count [1]	inhibition [1]	inhibition [2]	nuclei count [2] [%]	z-score [3, 10]	z-score [3, 11]	z-score [3, 12]	inhibition [4]	fluorescence slope [5]	NADPH fluorescence slope [6]	fluorescence slope [7]	outcome [8]	inhibition [9]
CC(NC(=O)CSc1nnc(COc2ccccc2)o1)c1ccccc1 (stereo unspecified)	397	1.7% (inactive)	-35.2% (inactive)	134	-0.868	0.275	1.84	-6.86% (inactive)	-0.453 (inactive)	-0.000143 (inactive)	0.00476 (inactive)	inactive	5.02% (inactive)
N#Cc1nc(-c2cccs2)oc1NCc1ccccc1Cl	657	3.4% (inactive)	-84% (inactive)	107	-2.24	1.03	1.6	1.63% (inactive)	-0.513 (inactive)	-3.2e-05 (inactive)	0.00761 (inactive)	inactive	-1.01% (inactive)
CN(C)c1cccc2c(S(=O)(=O)N3CCOCC3)cccc12	607	-7.5% (inactive)	-24.7% (inactive)	157	-2.51	1.31	-0.367	-9.91% (inactive)	-0.275 (inactive)	-7.8e-05 (inactive)	0.00799 (inactive)	inactive	-1.61% (inactive)
Cc1cc2c(c(=O)n1Cc1ccccn1)C(c1ccc3c(c1)OCO3)C(C#N)=C(N)O2 (stereo unspecified)	692	-7.3% (inactive)	-44.9% (inactive)	183	0.057	2.34	0.285	-2.91% (inactive)	-0.451 (inactive)	-5.4e-05 (inactive)	0.00525 (inactive)	inactive	11.3% (inactive)
N#CC1=C(N)OC2=C(C(=O)CCC2)[C@]12C(=O)N(CC(N)=O)c1ccccc12	485	-9.7% (inactive)	-41.1% (inactive)	130	-0.751	0.747	-0.43	-7.28% (inactive)	-0.431 (inactive)	-3e-05 (inactive)	0.00487 (inactive)	inactive	-0.197% (inactive)
CC(C)OCCCNc1ncnc2c1cnn2-c1ccccc1	571	-10.1% (inactive)	45.3% (inactive)	117	0.477	1.09	-0.0471	15.4% (inactive)	-0.377 (inactive)	-5.1e-05 (inactive)	0.00537 (inactive)	inactive	18.2% (inactive)
Cc1cc(OCC(=O)Nn2cnnc2)ccc1Br	529	-8.3% (inactive)	-72.3% (inactive)	119	0.551	0.431	0.858	-6.59% (inactive)	-0.433 (inactive)	-0.00012 (inactive)	0.00434 (inactive)	inactive	-9.18% (inactive)
COC(=O)/C=c1/s/c(=C(\C#N)C(=O)NCc2ccco2)n(-c2ccccc2)c1=O	395	0.2% (inactive)	-54.5% (inactive)	129	-0.296	-0.55	-0.453	1.48% (inactive)	-0.455 (inactive)	-3.8e-05 (inactive)	0.00374 (inactive)	inactive	45.7% (inactive)
COc1ccc(N2C(=O)C3C(C2=O)C2C=CC3C23CC3)c(OC)c1 (stereo unspecified)	517	-4.2% (inactive)	41.1% (inactive)	197	0.465	-0.843	1.05	11.9% (inactive)	-0.422 (inactive)	-4.3e-05 (inactive)	0.00475 (inactive)	inactive	24.5% (inactive)
COC(=O)Sc1nc(N2CCOCC2)c2c(c1C#N)CC(C)(C)OC2	565	-2% (inactive)	-116% (inactive)	132	0.0433	-0.438	1.3	3.42% (inactive)	-0.49 (inactive)	-0.000143 (inactive)	0.00476 (inactive)	inactive	24.4% (inactive)
COC(=O)c1[nH]c2cc(OC)ccc2c1NC(=O)CN1CCN(c2cccc(C)c2)C(C)C1 (stereo unspecified)	670	1% (inactive)	-108% (inactive)	166	-0.376	-0.924	-0.753	-1.12% (inactive)	-0.429 (inactive)	-3.4e-05 (inactive)	0.0042 (inactive)	inactive	4.21% (inactive)
N#Cc1c(N2CCOCC2)nc(-c2ccco2)c2c1CCCC2	536	-3% (inactive)	-19.5% (inactive)	96.6	0.112	0.592	-1.17	-2.09% (inactive)	-0.412 (inactive)	-2e-05 (inactive)	0.00398 (inactive)	inactive	18.9% (inactive)
